LMPTP block – LMPTP phosphatase inhibitors, primary screen, biochemical, fluorescence intensity, uHTS | Low molecular weight phosphotyrosine protein phosphatase (Homo sapiens), P24666 | recombinant LMPTP-A, OMFP fluorogenic substrate | inhibition, % at 20 µM | actives 0.22% (n = 360,000);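 active = compounds that cut the enzyme signal by at least half of the control window in the single-dose screen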;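 note: plate controls were DMSO wells with enzyme plus substrate for no effect and substrate without enzyme for full effect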
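Test system: LMPTP-A, protein tyrosine phosphatase of low molecular weight; Input: 0.625 nM enzyme; Incubation: 50 min dark incubation at room temperature; Signal: endpoint fluorescence intensity from OMFP dephosphorylation; Read-out basis: % inhibition versus control wells.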
DNMT1 inh – human DNMT1 methyltransferase inhibitors, primary screen, biochemical, molecular beacon, fluorescence, HinP1I cleavage, uHTS | DNA (cytosine-5)-methyltransferase 1 (Homo sapiens), P26358 | actives 0.83% (n = 360,000) | AID 588458, 2011 | inhibition (reported as % activation of signal), % at 10 µM; in the data active = inhibition above about 50%
CSN inh – inhibitors of CSN-mediated cullin deneddylation, primary screen, biochemical, fluorescence polarization, uHTS. Purified CSN, SCF-Nedd8-OG deneddylation. COP9 signalosome complex subunit 5 (Homo sapiens), Q92905. inhibition, % at 12.5 µM. actives 0.38% (n = 360,000);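 active = pattern-corrected inhibition above about 35%, with an unprinted fluorescence ratio check between 0.5 and 1.5, limit read from the data, passing the limit was not always enough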;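 note: 0% = enzyme with substrate and 100% = substrate without enzyme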
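Assay system: Purified human Csn5 enzyme expressed in HEK293T cells | Amount: Enzyme 0.24 nM | Measured by: Fluorescence polarization readout | Medium: Tris/NaCl/DTT buffer, pH 7.5 | Compound dosing: One concentration, 12.5 µM, 0.25% DMSO | Times: 90 min incubation of compound, enzyme and substrate at room temperature | Control set: no-enzyme wells high, enzyme-with-substrate wells low | Read-out: % inhibition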
Scp1 inh – Scp-1 phosphatase inhibitors, primary screen, biochemical, colorimetric, uHTS. Carboxy-terminal domain RNA polymerase II polypeptide A small phosphatase 1 (Homo …. Recombinant Scp1, phosphopeptide, malachite green phosphate absorbance. actives 0.88% (n = 340,000). inhibition, % at 20 µM;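 active = inhibition above about 50% at 20 µM, limit read from the data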;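 note: plate controls were DMSO wells with enzyme for no effect and wells lacking enzyme for full effect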
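Test system – truncated SCP-1 phosphatase (76-261aa) · Reagent – Phosphorylated 17-residue peptide substrate · Incubation – 45 min room-temperature reaction, 5 min colour, 30 min stabiliser · Detection – colorimetric phosphate reagent with accelerator and stabiliser, absorbance at 630 nm · Measure – % inhibition at 20 µM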
SUMO1 PPI mod – modulators of SUMO1 protein-protein interactions, primary screen, biochemical, uHTS; SUMO1 binding to a labelled peptide, TR-FRET, 1 h; inhibition, % at 20 µM; actives 0.33% (n = 360,000); in the data active = inhibition above about 37%
STEP inh – STEP phosphatase inhibitors, primary screen, biochemical, fluorescence intensity, uHTS | actives 0.25% (n = 360,000) | AID 588621, 2011 | inhibition, % at 20 µM | recombinant STEP, OMFP fluorogenic substrate;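 active = inhibition at 20 µM, scaled per plate between control wells, above about 37%, limit read from the data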;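 note: 0% = DMSO with enzyme and substrate and 100% = substrate only without enzyme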
Target sequence (P54829 whole entry, looked up): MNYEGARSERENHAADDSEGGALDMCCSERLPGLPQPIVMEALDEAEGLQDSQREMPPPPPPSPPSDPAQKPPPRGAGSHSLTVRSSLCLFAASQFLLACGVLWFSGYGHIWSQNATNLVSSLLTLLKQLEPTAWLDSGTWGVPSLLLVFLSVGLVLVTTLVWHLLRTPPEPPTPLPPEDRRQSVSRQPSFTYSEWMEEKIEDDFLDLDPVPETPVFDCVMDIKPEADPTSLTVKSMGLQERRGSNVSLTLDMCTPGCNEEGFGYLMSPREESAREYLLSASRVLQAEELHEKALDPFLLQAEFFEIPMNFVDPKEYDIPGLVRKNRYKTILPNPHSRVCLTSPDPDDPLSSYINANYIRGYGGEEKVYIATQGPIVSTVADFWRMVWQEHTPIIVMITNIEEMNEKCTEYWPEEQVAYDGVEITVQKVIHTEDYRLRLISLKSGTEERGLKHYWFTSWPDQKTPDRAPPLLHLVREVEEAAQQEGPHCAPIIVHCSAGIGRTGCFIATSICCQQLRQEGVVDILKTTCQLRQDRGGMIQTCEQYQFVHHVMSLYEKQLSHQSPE
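Material: STEP (striatal-enriched tyrosine phosphatase) enzyme, cell-free | Medium: 50 mM Bis-Tris pH 6.0 with 2.5 mM DTT and 0.005% Tween 20 | Read-out: Percent inhibition scaled to no-enzyme and uninhibited-enzyme controls, plate-pattern corrected | Signal: Fluorescence read at 480 nm ex / 540 nm em | Times: 20 min reaction, room temperature, in the dark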
Scp-1 conf – Scp-1 phosphatase inhibitors, retest, confirmation, biochemical, colorimetric, single concentration; shares compounds with Scp1 inh; inhibition, % at 20 µM; actives 61% (n = 2,500); recombinant SCP-1 catalytic domain, phosphate release, malachite green absorbance;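 note: plate controls were DMSO with enzyme for no effect and buffer wells lacking enzyme for full effect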
Scp-1 MG ctr – colorimetric readout interference by compounds, confirmation, artefact control for Scp-1 inhibitor project, biochemical, single concentration; shares compounds with Scp1 inh; Colorimetric interference counterscreen, malachite green absorbance 630 nm; apparent inhibition (interference), % at 20 µM; 2,500 tested, under 10 active;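 note: compounds added after enzyme reaction finished so only phosphate colour detection is probed; plate controls were DMSO wells with completed Scp-1 reaction for no effect and substrate wells lacking enzyme for full effect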
Scp1 DSF – Scp-1 binding by thermal shift, confirmation, orthogonal assay for Scp-1 inhibitor project, biophysical, differential scanning fluorimetry. shares compounds with Scp1 inh. Recombinant SCP1, Sypro Orange thermal shift Tm. thermal shift relative to vanadate control, % at 40 µM. actives 25% (n = 1,500). AID 540329, 2011;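 active = substances whose mean melting-temperature shift, as a percentage of the reference inhibitor's shift, reaches about 5.3%, limit read from the data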;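 note: 0% = Tm of DMSO wells and 100% = Tm with sodium orthovanadate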
Starred values were filed as active, the others as inactive; · = no result shown; ! = repeats disagree. Sampled rows, rich in hits. Any-hit rate of the full collection: about 2%.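 Rule for the calls, unless noted: active = inhibition of at least 30% at 20 µM; inactive = the rest.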

SMILES	LMPTP block	DNMT1 inh	CSN inh	Scp1 inh	SUMO1 PPI mod	STEP inh	Scp-1 conf	Scp-1 MG ctr	Scp1 DSF
CCCCN(C(=O)c1ccc(Cl)c(S(=O)(=O)N2CCOCC2)c1)c1c(N)n(CCC)c(=O)[nH]c1=O	-2	7	5	58*	1	-2	-3	-11	·
COc1ccc(CC(=O)Nc2ncc([N+](=O)[O-])s2)cc1OC	24	2	11	71*	13	9	66*	-16	12*
CCOc1ccc(CCNC(=O)c2ccc(OCc3c(C)noc3C)cc2)cc1OCC	-1	-2	0	-7	2	0	·	·	·
COc1ccc(/C=C2\C(=O)NCC(=O)N2C)cc1	-3	0	1	89*	3	-2	-13	-15	·
CCCCN(C(=O)c1cccc(-n2cccc2)c1)c1c(N)n(CCCC)c(=O)[nH]c1=O	3	46	19	70*	16	3	12	-22	·
CCn1c(SCC(=O)N/N=C/C(C)=C/c2ccco2)nnc1-c1ccccc1	0	10	10	88*	9	2	50*	-12	4
Cc1cc(C)nc(NS(=O)(=O)c2ccc(CC(C)C)cc2)c1	0	0	3	-5	-3	-3	·	·	·
COc1c(N)c2c(c([N+](=O)[O-])c1OC)C(=O)OC2	-1	-5	-5	0	-16	-1	·	·	·
CCOC(=O)C1=C(C)N=c2s/c(=C\c3ccc(C(=O)O)cc3)c(=O)n2C1c1ccc(F)cc1 (stereo not drawn)	1	1	7	7	-18	11	·	·	·
COc1ccc(OCCN2C(=O)c3ccccc3C2=O)c([N+](=O)[O-])c1	-3	1	3	-7	-27	1	·	·	·
CCCCc1c(CCC)c(=N)c2ccccc2n1C	10	0	2	91*	1	-1	7	-10	·
O=C(NCCN1CCNC1=O)C1CCC(=O)N(Cc2cccc(C(F)(F)F)c2)C1 (stereo not drawn)	-2	-1	-3	-1	-2	-2	-19	-16	·
O=C(Nc1cc([N+](=O)[O-])ccc1O)c1ccc2c(c1)C(=O)N(Cc1ccco1)C2=O	6	11	5	55*	1	6	25	-16	·
C[C@H](CO)N1C[C@H](C)[C@@H](CN(C)Cc2ccc(Cl)c(Cl)c2)Oc2c(NC(=O)c3ccncc3)cccc2C1=O	-1	4	5	54*	6	3	-10	-11	·
O=C(Nc1ccc(Cc2ccncc2)cc1)c1cccc([N+](=O)[O-])c1	0	-4	1	-4	-20	-3	·	·	·
COc1ccc(-c2nnc(SCC(=O)NCc3ccco3)o2)cc1	0	2	-3	-4	-1	0	·	·	·
Cc1ccc(-c2csc(C3=C(O)CN(NC(=O)c4ccco4)C3=N)n2)cc1	41	21	-1	51*	5	12	35*	-2	-12
COc1ccc(OC)c(NC(=O)CSc2sc3c(O)cc(=O)[nH]c3c2C#N)c1	44	16	11	70*	12	13	55*	-12	11*
